# Bioassay records (PubChem)
# Pf Dd2 inh = inhibitors of Plasmodium falciparum Dd2 growth; P. falciparum Dd2 growth, SYBR Green, 72 h; hits give low values; activity change, % at 10 µM; actives 2.3% (n = 94,000); AID 1159554; in the data active means activity change below about -80%; inconclusive means no clear call, values can overlap the other calls
# IDH1 R132H inh = blocks human IDH1 R132H reductase activity; AID 624101; inhibition, % at 10 µM; diaphorase/resazurin fluorescence, 60 min; O75874; actives 0.18% (n = 70,000); in the data active means inhibition above about 34%; inconclusive means no clear call, values can overlap the other calls; inactive means below about 11%;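 further: 0% = DMSO and 100% = no enzyme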
# GASC1 inh = KDM4C (human) demethylase inhibition | Q9H3R0 | GST-KDM4C 2-372, H3K9me3 peptide, LANCE TR-FRET | inhibition, % at 12.5 µM | actives 0.15% (n = 96,000) | AID 720574;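 active means mean replicate inhibition above about 25%, with at least 55% of replicates also reaching it, limit read from the data, passing the limit was not always enough; inconclusive means only one of those two conditions met; inactive means neither condition met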
# Target sequence (Q9H3R0 2-372 limits assumed): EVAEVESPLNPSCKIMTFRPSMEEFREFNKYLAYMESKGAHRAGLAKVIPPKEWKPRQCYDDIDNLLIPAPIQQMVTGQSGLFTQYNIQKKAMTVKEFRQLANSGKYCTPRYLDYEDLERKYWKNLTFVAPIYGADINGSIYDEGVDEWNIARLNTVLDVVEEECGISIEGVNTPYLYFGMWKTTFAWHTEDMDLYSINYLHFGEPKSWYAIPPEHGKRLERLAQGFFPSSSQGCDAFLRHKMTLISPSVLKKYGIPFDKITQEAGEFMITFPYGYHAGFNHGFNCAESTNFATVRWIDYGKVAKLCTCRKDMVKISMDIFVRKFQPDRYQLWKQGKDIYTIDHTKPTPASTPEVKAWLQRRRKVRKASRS
#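 Material: GST-tagged GASC-1 (JMJD2C) catalytic fragment, aa 2-372. Input: enzyme final amount 10 nM. Medium: HEPES buffer, pH 7.5, plus ascorbate. Reagent: H3K9me3 peptide substrate, Fe(II), 2-oxoglutarate. Doses: single dose. Times: reaction 30 min RT, detection step 1 h RT. Measured by: LANCE TR-FRET. Evaluation: Fall in 671/618 emission ratio as inhibition.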
# T cruzi growth-1 = inhibitors of T. cruzi proliferation; actives 5.9% (n = 77,000); inhibition, % at 8.34 µM; T. cruzi beta-gal in NIH3T3, GalScreen luminescence, 90 h;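 active means mean inhibition above about 93%, with at least 55% of replicates each passing it, limit read from the data, passing the limit was not always enough; inconclusive means only one of those two conditions holds; inactive means neither condition holds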
# T cruzi growth-2 = Trypanosoma cruzi proliferation inhibition | AID 651739 | shares compounds with T cruzi growth-1 | T. cruzi beta-gal in NIH3T3, GalScreen luminescence, 90 h | actives 72% (n = 5,600) | inhibition, % at 8.35 µM;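 active means mean replicate inhibition above about 95% and at least 55% of replicates individually reaching it, limit read from the data; inconclusive means only one of the two criteria is met; inactive means neither criterion is met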
# T cruzi growth-3 = inhibitors of T. cruzi proliferation. shares compounds with T cruzi growth-1. T. cruzi beta-gal in NIH3T3, GalScreen luminescence, 90 h. inhibition, % at 2.09 µM. actives 21% (n = 5,600). AID 651740;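 active means mean inhibition above about 95%, with at least 55% of replicates also reaching it, limit read from the data; inconclusive means meets just one of the two conditions; inactive means meets neither condition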;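 further: plate controls were neutral control median for no effect and positive control median for full effect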
# NIH3T3 tox = NIH/3T3 (mouse) viability loss; shares compounds with T cruzi growth-1; actives 14% (n = 5,600); NIH/3T3 viability, CellTiter-Glo ATP luminescence, 90 h; cytotoxicity (signal decrease), % at 8.35 µM;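 active means mean signal decrease across replicates above about 35% based on untreated-well scatter, with enough replicates individually passing, limit read from the data; inconclusive means no rule stated though some were filed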;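 further: 0% = median of neutral control wells and 100% = median of positive control wells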
# NIH3T3 tox 2 = cytotoxicity in mouse NIH/3T3 fibroblasts; actives 56% (n = 5,600); AID 651744; NIH/3T3 viability, CellTiter-Glo ATP luminescence, 90 h; shares compounds with T cruzi growth-1; inhibition, % at 24.9 µM;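 active means mean loss of cell viability signal at or above a set limit, and enough replicates individually reaching it; inconclusive means meets only the mean limit or only the replicate share; inactive means meets neither condition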;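 further: 0% = median of neutral control wells and 100% = median of positive control wells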
# Numbers without * were called inactive; ? = inconclusive; . = no result shown; ! = a repeat was not active. Only some compounds are listed: those with a hit (about 5.9% of all), similar ones and a draw of the others.
SMILES,Pf Dd2 inh,IDH1 R132H inh,GASC1 inh,T cruzi growth-1,T cruzi growth-2,T cruzi growth-3,NIH3T3 tox,NIH3T3 tox 2
C[C@@H]1CN([C@@H](C)CO)C(=O)c2cc(NS(=O)(=O)c3ccc(Cl)cc3)ccc2O[C@@H](C)CCCCO[C@@H]1CN(C)C(=O)Nc1ccccc1,-79,-1,0,100*,98*,-2,13,24*
COc1ccccc1NC(=O)c1ccc(CSc2nc3ccccc3o2)cc1,.,0,.,.,.,.,.,.
COc1ccc2c3c(n(C)c2c1)[C@@H](CO)NCC31CN(C(=O)c2ccc(F)cc2)C1,69,.,.,.,.,.,.,.
C[C@@H]1CN([C@H](C)CO)C(=O)c2cccc(NC(=O)C3CC3)c2O[C@H]1CN(C)Cc1ccc(C(=O)Nc2ccccc2N)cc1,-46,.,2,102*,110*,93,6,30*
C[C@H]1CN([C@@H](C)CO)S(=O)(=O)c2ccc(C#Cc3ccncc3)cc2O[C@H]1CN(C)S(=O)(=O)c1ccccc1,-40,1,-13,70,.,.,.,.
OC1[C@H](O)CO[C@@H](OC[C@H]2O[C@@H](OC/C=C/c3ccccc3)[C@H](O)[C@@H](O)[C@@H]2O)[C@H]1O (stereo not given in full),.,0,.,.,.,.,.,.
CO[C@@H]1CN(C)C(=O)c2cc(NC(=O)c3nc4ccccc4s3)ccc2OC[C@H](C)N(Cc2ccncc2)C[C@@H]1C,.,0,0,99*,90,44,-15,61*
CC(=O)Cc1cc(O)cc2oc(C)cc(=O)c12,.,0,.,.,.,.,.,.
C[C@@H]1CCCCO[C@H](CN(C)Cc2ccncc2)[C@@H](C)CN([C@H](C)CO)C(=O)c2cc(N(C)C)ccc2O1,2,4,21,108*!,59,-10,13,-1
CC(C)NC(=O)N1CCCCN2[C@H](CO)[C@H](c3ccc(C#Cc4ccccc4)cc3)[C@H]2C1,-10,.,-1,107*,106*,105*,41*,107*
OC[C@H]1[C@@H](c2ccc(-c3ccccc3)cc2)[C@H]2CN(Cc3cncnc3)CCCCN21,-5,.,1,62,.,.,.,.
C[C@H](CO)N1C[C@H](C)[C@H](CN(C)C(=O)Nc2ccc3c(c2)OCO3)OCCCC[C@H](C)Oc2ccc(NC(=O)Nc3ccc(C(F)(F)F)cc3)cc2C1=O,-60,0,-2,98*,101*,110*,-11,0
O=C(c1ccccn1)N1CC[C@@H]2[C@@H](CO)Nc3ccc(-c4ccc(F)cc4)cc3[C@@H]21,21,.,0,112*,105*,80,7,16
C[C@H](CO)N1C[C@H](C)[C@H](CN(C)C(=O)Cc2ccccc2)OCCCC[C@H](C)Oc2ccc(N(C)C)cc2C1=O,-39,-1,2,104*,?,25,-10,-23
C[C@H](CO)N1C[C@H](C)[C@H](CN(C)Cc2ccccc2)OCCCC[C@H](C)Oc2ccc(NC(=O)Nc3ccc(F)cc3)cc2C1=O,4,.,-2,?,97*,114*,23,104*
COc1ccc(NC(=O)Nc2ccc3c(c2)C(=O)N([C@H](C)CO)C[C@H](C)[C@H](CN(C)Cc2ccc(-c4ccccc4)cc2)O3)cc1,13,3,-1,?,100*,22,-6,19
C[C@H](CO)N1C[C@H](C)[C@@H](CN(C)C(=O)Nc2ccc3c(c2)OCO3)Oc2ncc(-c3cncnc3)cc2C1=O,-1,5,15,104*,15,-25,-6,8
C[C@@H]1CN([C@H](C)CO)C(=O)c2cc(NC(=O)Nc3ccc(C(F)(F)F)cc3)ccc2O[C@@H](C)CCCCO[C@@H]1CN(C)CC1CCCCC1,-64,-3,-4,?,?,112*,118*,105*
C[C@H]1CN([C@@H](C)CO)C(=O)c2cc(NS(=O)(=O)c3ccccc3)ccc2O[C@H]1CN(C)Cc1ccc(C(F)(F)F)cc1,-65,0,0,?,106*,62,16,8
OC[C@H]1[C@H](c2ccc(/C=C/c3ccccc3)cc2)[C@@H]2CN(Cc3ccncc3)CCCCN12,-62,.,4,?,110*,51,?,104*
